Most compounds without a hit are left out; they make up all but 3.7% or so of the library.
Kir21 inh: inhibitors of mouse Kir2.1 inward-rectifier potassium channel | P35561 | HEK293-Kir2.1, FluxOR thallium flux fluorescence; stronger effect = lower value | B-score at 10 µM | 310,000 tested, 0.85% active;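 active = fluorescence ratio B-score at or below minus 3 SD of library scores, with starting-brightness B-score within 2 SD, cut at about -4.2 in these data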;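 note: channel flux triggered by added potassium and thallium sulfate stimulus; B-score of peak minus minimum fluorescence over baseline after thallium stimulus; more negative B-score means stronger Kir2.1 block with less thallium influx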
Target sequence (P35561 whole entry, looked up): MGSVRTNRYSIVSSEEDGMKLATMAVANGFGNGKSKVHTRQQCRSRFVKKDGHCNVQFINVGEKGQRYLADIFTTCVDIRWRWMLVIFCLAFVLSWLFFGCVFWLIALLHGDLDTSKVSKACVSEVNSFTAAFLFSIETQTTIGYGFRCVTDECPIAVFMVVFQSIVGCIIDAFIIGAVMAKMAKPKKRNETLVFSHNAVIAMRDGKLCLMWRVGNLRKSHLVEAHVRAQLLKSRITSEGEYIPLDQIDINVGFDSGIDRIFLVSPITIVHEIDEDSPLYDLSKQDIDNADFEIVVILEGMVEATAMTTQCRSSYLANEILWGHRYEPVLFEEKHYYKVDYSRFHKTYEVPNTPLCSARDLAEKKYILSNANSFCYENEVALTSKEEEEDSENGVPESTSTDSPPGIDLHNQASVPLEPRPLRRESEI
KCNQ1 pot: potentiates or activates the human KCNQ1 potassium channel; CHO-K1 KCNQ1, thallium flux FluxOR fluorescence; stronger effect = higher value; B-score at 10 µM; 310,000 tested, 0.35% active; AID 2648;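 active = fluorescence ratio B-score, a plate-corrected score, at least three library SD, with initial intensity B-score within 5 SD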
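assay system = KCNQ1-transfected CHO-K1 cells | medium = assay buffer with matched DMSO | probe or stimulus = depolarizing K+/Tl+ stimulus, K2SO4 and Tl2SO4 each 12.5 mM in 5x stock | dosing = single dose | incubation = dye 90 min, compound 20 min, room temperature | detection = kinetic FluxOR fluorescence, 10 s baseline plus 110 s post-stimulus | evaluation = ratio B score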
KCNQ1 block: human KCNQ1 channel inhibition; B-score at 10 µM; 310,000 tested, 1.3% active; AID 2642; CHO-K1 KCNQ1, FluxOR thallium flux fluorescence; stronger effect = higher value;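 active = compounds whose thallium flux B-score, printed positive for inhibition, exceeds three library SD while starting fluorescence stays within three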;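 note: channel opened by potassium depolarization with thallium stimulus after 20 min compound exposure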
KCNK3 inh: human KCNK3 channel inhibition, primary screen; O14649; CHO-KCNK3 thallium flux, FluxOR fluorescence; stronger effect = lower value; B-score at 10 µM; 340,000 tested, 0.84% active; AID 602410;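 active = B-score under library mean minus 4 SD, starting fluorescence ratio at most library mean plus 5 SD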;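 note: more negative B-score means stronger inhibition of thallium flux through KCNK3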
hERG rescue: shields human hERG channel from block by proarrhythmic agents | CHO-hERG, FluxOR thallium flux, dofetilide IC70 present | activation (rescue from dofetilide block), less the hit threshold, % at 10 µM | 310,000 tested, 0.51% active | AID 1511;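 active = activation above the mean of controls blocked by dofetilide plus 5 SD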;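 note: thallium influx through hERG after potassium depolarization seen as dye fluorescence rise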
KCNK9 inh: inhibitors of human KCNK9 two-pore domain potassium channel; 310,000 tested, 1.2% active; B-score at 10 µM; Q9NPC2; HEK293 KCNK9, FluxOR thallium flux fluorescence; stronger effect = lower value;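 active = ratio B-score over 3 SD below the library mean, with starting fluorescence within 5 SD of its mean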;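 note: negative B-score means less thallium flux so channel inhibition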
KCNK3 inh conf: confirmation of human KCNK3 two-pore domain potassium channel inhibitors | shares compounds with KCNK3 inh | 2,400 tested, 99% active | ratio percent of control, % at 10 µM | AID 651638 | CHO-KCNK3 thallium flux, FluxOR fluorescence; 0% buffer, 100% carvedilol maximal block;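 active = ratio percent of control, averaged over triplicates, above buffer control mean plus 5 SD, cut at about 64% in these data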;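 note: ratio is the fluorescence rise from min to max over baseline after thallium stimulus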
KCNK3 uninduced: activity in cells without induced KCNK3 expression; non-induced KCNK3 parental cells, FluxOR thallium flux; stronger effect = lower value; 2,400 tested, 40% active; thallium flux ratio (lower = more inhibition) at 10 µM; AID 651747; shares compounds with KCNK3 inh;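 active = thallium flux ratio, averaged over three wells, more than 5 SD below the buffer control mean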;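 note: host cells are CHO cells without KCNK3 induction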
Large screens that a line does not name were inactive (follow-up assays come after a bar, where shown).

Fc1ccc(-c2cnc(-c3cccs3)o2)cc1	KCNK3 inh -9.6 | KCNK3 inh conf 93 | KCNK3 uninduced 0.15
COc1cc2c(cc1OC)C(c1cccs1)N(C(=S)NC(C)C)CC2 (stereo unspecified)	KCNK3 inh -11 | KCNK3 inh conf 94 | KCNK3 uninduced inactive
O=C(CN1CCN(S(=O)(=O)N2CCOCC2)CC1)Nc1cc(Cl)cc(Cl)c1	none
COc1ccccc1OCCCn1c(C)c(C#N)c2ccccc21	KCNK3 inh -10 | KCNK3 inh conf 119 | KCNK3 uninduced 0.16
O=C(C1CCCCC1)N1CCN(c2ccnc3cc(Cl)ccc23)CC1	KCNK3 inh -8.8 | KCNK3 inh conf 115 | KCNK3 uninduced inactive
Clc1ccc(Cl)c2sc(N3CCCC3)nc12	none
CCOC(=O)C1CCN(c2cc3c(cc2NC(=O)c2ccccc2)n(C)c(=O)n3C)CC1	none
Cc1cc(C[n+]2ncsc2N)c2ncccc2c1	none
Cc1cc2oc(C(=O)N(Cc3ccccc3)C3CCS(=O)(=O)C3)c(C)c2cc1C (stereo unspecified)	KCNK3 inh -11 | KCNK3 inh conf 92.3 | KCNK3 uninduced inactive
Cc1ccc(NC(=O)CC2=NC(=O)C(CC(=O)Nc3ccccc3C)S2)cc1 (stereo unspecified)	none
COc1ccc(N2CCN(c3cc(C)c4ccc(C)cc4n3)CC2)cc1	none
CC1CCN(CC(=O)N2CCCc3c2c(=O)oc2ccc(OCc4ccccc4)cc32)CC1	none
C=CCOc1ccc(C(=O)n2cc(C(=O)OC)c3ccccc32)cc1	KCNK3 inh -9.3 | KCNK3 inh conf 114 | KCNK3 uninduced inactive
CC(=O)Nc1ccc(Nc2cc(C)c3ccccc3n2)cc1	none
COC(=O)CCc1c[nH]c2ccc([N+](=O)[O-])cc12	none (no result: Kir21 inh, KCNQ1 pot, KCNQ1 block, hERG rescue, KCNK9 inh)
COc1cccc(OC)c1C(=O)Nc1ccc2c(c1)CCCN2S(=O)(=O)c1ccc(C)cc1	none
CN(C)S(=O)(=O)c1ccc(C(=O)NCc2ccco2)cc1	KCNK3 inh -9.2 | KCNK3 inh conf 72.0 | KCNK3 uninduced inactive
O=C(N/N=C/c1cccc(Oc2ccccc2)c1)c1ccccc1Br	KCNK3 inh -12 | KCNK3 inh conf 91 | KCNK3 uninduced inactive
COc1ccc(OC)c2c1cc(C(=O)N[C@H](C(=O)N1CCC(C(=O)O)CC1)C(C)C)n2C	none
Cc1cc(F)ccc1S(=O)(=O)NCC(c1ccc2c(c1)OCO2)N1CCOCC1 (stereo unspecified)	KCNK3 inh -11.4 | KCNK3 inh conf 70.3 | KCNK3 uninduced inactive
O=C(CSc1nc2c(c(=O)n1-c1ccc(Cl)cc1)SCC2)NCc1ccco1	none
CCOC(=O)c1cccc(NC(=O)CSc2nnc(COc3ccccc3)n2CC)c1	none
Cn1c(SCc2nc3ccccc3c(=O)[nH]2)nc2ccccc21	none
COc1ccccc1/C=C1\SC(=S)N(N2C(=O)CCCC2=O)C1=O	KCNK3 inh -9.4 | KCNK3 inh conf 105 | KCNK3 uninduced inactive
CC(C)(C)C(=O)NC(=S)NNC(=O)c1ccncc1	none
Cc1ccc(C2N(c3ccc(Cl)cc3)C(=O)N3CCCN23)cc1 (stereo unspecified)	KCNK3 inh -9.6 | KCNK3 inh conf 90 | KCNK3 uninduced inactive
O=C(CSc1nc(COc2ccccc2)nc2ccccc12)NC1CCCC1	none
CCSC(=O)N1c2ccc(OC)cc2C=CC1C#N (stereo unspecified)	none (no result: Kir21 inh, KCNQ1 pot, KCNQ1 block, hERG rescue, KCNK9 inh)
CC1CCN(C(=S)NC(=O)c2ccccc2)CC1	none
O=C(N/N=C\c1ccc(Cl)cc1Cl)c1sccc1-n1cccc1	KCNK3 inh -9.4 | KCNK3 inh conf 93 | KCNK3 uninduced inactive
O=C(Nc1cccc(-c2nc3ccccc3c(=O)o2)c1)c1ccccc1	KCNK3 inh -8.7 | KCNK3 inh conf 108 | KCNK3 uninduced 0.16
N#Cc1c(N2CCCCC2)nc(N)c2c(N)nc3c(c12)CC(c1ccccc1)O3 (stereo unspecified)	KCNK3 inh -9.5 | KCNK3 inh conf 119 | KCNK3 uninduced 0.15
CSc1cccc(NC(=O)/C=C/c2cccc(Cl)c2)c1	KCNQ1 block 11, KCNK3 inh -11 | KCNK3 inh conf 128 | KCNK3 uninduced 0.16
COc1ccc(C2C(C#N)=C(N)Oc3cc(O)ccc32)cc1Cl (stereo unspecified)	KCNQ1 block 6, KCNK3 inh -9 | KCNK3 inh conf 110 | KCNK3 uninduced 0.15
Cc1cc(C)c(S(=O)(=O)Nc2ccccn2)c(C)c1	none
CCOC(=O)C1(Cc2ccc(Cl)cc2)CCN(C(=O)c2cscn2)CC1	none
COc1ccccc1CNC(=O)Cc1csc(NC(=O)Nc2ccccc2OC)n1	KCNK3 inh -8.7 | KCNK3 inh conf 99 | KCNK3 uninduced inactive
O=C(Nc1ccccc1N1CCCCC1)c1cccc(OC(F)F)c1	KCNK3 inh -10.2 | KCNK3 inh conf 116.7 | KCNK3 uninduced 0.15
COCCN(C(=O)c1ccco1)c1nc(-c2ccccc2)cs1	KCNK3 inh -10.2 | KCNK3 inh conf 91.7 | KCNK3 uninduced 0.152
COc1ccc(NC2=C(C(C)=O)C(c3ccc(OC)cc3)C(C(C)=O)C(C)(O)C2)cc1 (stereo unspecified)	KCNK3 inh -9.1 | KCNK3 inh conf 68 | KCNK3 uninduced inactive
COc1cc(CC(=O)OCC(=O)Nc2ccc(N(C)C)cc2)cc(OC)c1OC	none (no result: Kir21 inh, KCNQ1 pot, KCNQ1 block, hERG rescue, KCNK9 inh)
COc1cc(OC)cc(C(=O)N2CCCC(Nc3ccc(F)cc3)C2)c1 (stereo unspecified)	none
Cc1ccn2c(C(=O)N/N=C\c3ccccc3[N+](=O)[O-])c(C)nc2c1	none
Cc1ccc[n+](CC(=O)Nc2cc(C(F)(F)F)ccc2Cl)c1	none
CC(C)(CNC(=O)c1cc(Cl)c(O)c(Cl)c1)N1CCCCC1	none
CC(OC(=O)C1CCC1)C(=O)Nc1cc(Cl)cc(Cl)c1 (stereo unspecified)	KCNK3 inh -9 | KCNK3 inh conf 96 | KCNK3 uninduced inactive
COC(=O)c1sc(S(=O)(=O)Nc2ccc(C)c(C)c2)c(C(=O)OC)c1C	none
Cc1cc(C)c2sc(N(CCN(C)C)C(=O)c3c(F)cccc3F)nc2c1	KCNK3 inh -9.1 | KCNK3 inh conf 116 | KCNK3 uninduced inactive
